Measured values gathered from unrelated publications.
Lines come from different studies, so protocols differ.
Target: Activin receptor type-1-like (ACVRL1, Homo sapiens, UniProt P37023)

With `O=C(Nc1c[nH]nc1C(=O)NC1CCNCC1)c1cc(F)cc(F)c1` the remaining binding was 94% (binding, competition with immobilised ligand; 1 µM).
`FC(F)(F)c1ccc2c(c1)nc(-c1cccnc1)n2C1CC1` gave a remaining binding of 100% (cell-free assay, competition with immobilised ligand; 1 µM).
The remaining binding of `Nc1ncc2c(n1)-c1c([nH]c3ccc(C#CC4CC4)cc13)CCCC2` is reported as 100% (binding, competition with immobilised ligand; 1 µM).
For `CC1=C(C#N)[C@@H](c2ccc3[nH]nc(C)c3c2)C(C#N)=C(c2ccc(Cl)cc2)N1`, the remaining binding was 79% (binding, competition with immobilised ligand; 1 µM).
`CC1CCCN1c1nccc(-c2cnn3ncccc23)n1` (stereo not shown) gave a remaining binding of 89% (binding; 1 µM).
`COc1cnc(Nc2cccc(S(N)(=O)=O)c2)nc1N1CCN(c2ccccc2)C(=O)C1` has a remaining binding of 95% (binding, competition with immobilised ligand; 1 µM).
For `NS(=O)(=O)c1cc(NC(=O)C2(c3ccccc3Cl)CC2)ccc1Oc1cccc(Cl)c1`, the remaining binding was 45% (binding, competition with immobilised ligand; 1 µM).
`O=C(NCCCN1CCOCC1)c1ccc(Nc2ncc(Cl)c(-c3ccc(Cl)s3)n2)cc1` has a remaining binding of 100% (binding, competition with immobilised ligand; 1 µM).
`Cc1cnn2ncc(-c3ccnc(N(C)C)n3)c2c1` gave a remaining binding of 91% (binding; 1 µM).
`Cc1c[nH]c2nccc(Oc3c(F)cc(Nc4cc(Cl)nc(N)n4)cc3F)c12` gave a remaining binding of 100% (cell-free assay, competition with immobilised ligand; 0.1 µM).
`CN(CCCC(F)(F)F)c1nccc(-c2cnn3ncccc23)n1` has a remaining binding of 68% (binding; 1 µM).
With `CCc1ccccc1C(=O)Nc1n[nH]c2c(C)c(F)c(C3C(C#N)=C(C)N(C)C(C)=C3C#N)cc12` the remaining binding was 75% (binding, competition with immobilised ligand; 1 µM).
`N[C@H]1CCN(c2nccc(-c3cnn4ncccc34)n2)C1` has a remaining binding of 97% (binding; 1 µM).
For `COc1cnc(Nc2cccc(S(N)(=O)=O)c2)nc1N1CCN(c2ccccc2)CC1`, the remaining binding was 98% (binding, competition with immobilised ligand; 1 µM).
With `CC1=C(C#N)C(c2ccc3c(c2)c(NC(=O)c2ccccc2C)nn3C)C(C#N)=C(C)N1` the remaining binding was 97% (binding, competition with immobilised ligand; 1 µM).
`COc1ccnn2ncc(-c3ccnc(N(C)C)n3)c12` has a remaining binding of 100% (binding; 1 µM).
`O=C(c1ccc(Nc2nccc(-c3cc4ccccc4s3)n2)cc1)N1CCC(N2CCCC2)CC1` gave a remaining binding of 100% (binding, competition with immobilised ligand; 1 µM).
`F[C@@H]1CCN(c2nccc(-c3cnn4ncccc34)n2)C1` has a remaining binding of 88% (binding; 1 µM).
`CCOCCn1cc(C(=O)Nc2ccc(-n3nc(-c4cccnc4)cc3C(F)(F)F)cn2)ccc1=O` gave a remaining binding of 100% (cell-free assay, competition with immobilised ligand; 1 µM).
For `Cc1cnc(Nc2ccc(C(=O)N3CCC(N4CCCC4)CC3)cc2)nc1-c1cc2ccccc2s1`, the remaining binding was 100% (binding, competition with immobilised ligand; 1 µM).
The remaining binding of `CN(C)c1nccc(-c2cnn3ncccc23)n1` is reported as 100% (binding; 1 µM).
The remaining binding of `C=CC(=O)N1CCC(C(=O)NCC(=O)N2CCN(c3nc(-c4cnc(N)nc4C(F)F)nc(N4CCOCC4)n3)CC2)CC1` is reported as 92% (binding, competition with immobilised ligand; 1 µM).
